Experiments:
[1] = test system: SK-MEL-2; assay: Antiproliferative activity against human SK-MEL-2 cells assessed as total growth inhibition measured after 48 hrs by SRB assay; settings: SK-MEL-2, 48 h
[2] = Cytotoxicity against human L132 cells assessed as cell growth inhibition incubated for 48 hrs by MTT assay; assay type: toxicity, cell-based
[3] = biological target: Mitogen-activated protein kinase kinase kinase 20 (Homo sapiens, UniProt Q9NYL2); assay: Inhibition of ZAK (unknown origin) incubated for 1 hr by qPCR analysis
In short: (§1)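 Competition binding assay. Kinases were either T7-phage-tagged (grown in an E. coli BL21-derived host) or expressed in HEK-293 cells and DNA-tagged. […] Bound kinase was eluted with non-biotinylated ligand and quantified by qPCR.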

[4] = biological target: Mitogen-activated protein kinase 11 (Homo sapiens, UniProt Q15759); assay: Inhibition of MAPK11 (unknown origin) incubated for 1 hr by qPCR analysis; in short: as §1
[5] = test system: Panel melanoma (Carcinoma cell lines); assay: Antiproliferative activity against human Panel melanoma (Carcinoma cell lines) assessed as cell growth inhibition measured after 48 hrs by SRB assay
[6] = biological target: Serine/threonine-protein kinase/endoribonuclease IRE1 (Homo sapiens, UniProt O75460); assay: Inhibition of ERN1 (unknown origin) incubated for 1 hr by qPCR analysis; in short: as §1
[7] = test system: LOX IMVI; assay: Antiproliferative activity against human LOX IMVI cells assessed as cell growth inhibition measured after 48 hrs by SRB assay
[8] = test system: MDA-MB-435; assay: Antiproliferative activity against human MDA-MB-435 cells assessed as cell growth inhibition measured after 48 hrs by SRB assay; settings: MDA-MB-435, 48 h
[9] = test system: M14; assay: Antiproliferative activity against human M14 cells assessed as cell growth inhibition measured after 48 hrs by SRB assay; settings: M14, 48 h
[10] = test system: Panel leukemia (Carcinoma cell lines); assay: cells; settings: Homo sapiens, 48 h, read-out: INH
[11] = test system: SK-MEL-5; assay: Antiproliferative activity against human SK-MEL-5 cells assessed as cell growth inhibition measured after 48 hrs by SRB assay; settings: SK-MEL-5, 48 h
[12] = test system: Panel CNS (Carcinoma cell lines); assay: Antiproliferative activity against human Panel CNS (Carcinoma cell lines) assessed as cell growth inhibition measured after 48 hrs by SRB assay
[13] = test system: Panel colon (Carcinoma cell lines); assay: Antiproliferative activity against human Panel colon (Carcinoma cell lines) assessed as cell growth inhibition measured after 48 hrs by SRB assay
[14] = test system: Panel ovarian (Carcinoma cell lines); assay: Antiproliferative activity against human Panel ovarian (Carcinoma cell lines) assessed as cell growth inhibition measured after 48 hrs by SRB assay
[15] = test system: UACC-257; assay: Antiproliferative activity against human UACC-257 cells assessed as cell growth inhibition measured after 48 hrs by SRB assay; settings: UACC-257, 48 h
[16] = biological target: Mitogen-activated protein kinase 14 (Homo sapiens, UniProt Q16539); assay: Inhibition of MAPK14 (unknown origin) incubated for 1 hr by qPCR analysis; in short: as §1
[17] = test system: Panel prostate (Carcinoma cell lines); assay: Antiproliferative activity against human Panel prostate (Carcinoma cell lines) assessed as cell growth inhibition measured after 48 hrs by SRB assay
[18] = test system: SK-MEL-2; assay: Antiproliferative activity against human SK-MEL-2 cells assessed as cell growth inhibition measured after 48 hrs by SRB assay; settings: SK-MEL-2, 48 h
[19] = test system: M14; assay: Antiproliferative activity against human M14 cells assessed as total growth inhibition measured after 48 hrs by SRB assay; settings: M14, 48 h
[20] = test system: SK-MEL-5; assay: Antiproliferative activity against human SK-MEL-5 cells assessed as total growth inhibition measured after 48 hrs by SRB assay; settings: SK-MEL-5, 48 h
[21] = biological target: Homeodomain-interacting protein kinase 1 (Homo sapiens, UniProt Q86Z02); assay: Inhibition of HIPK1 (unknown origin) incubated for 1 hr by qPCR analysis; in short: as §1
[22] = test system: Panel renal (Carcinoma cell lines); assay: Antiproliferative activity against human Panel renal (Carcinoma cell lines) assessed as cell growth inhibition measured after 48 hrs by SRB assay
[23] = test system: Panel CNS (Carcinoma cell lines); assay: cells; settings: Homo sapiens, 48 h, read-out: INH

Chain of Serine/threonine-protein kinase/endoribonuclease IRE1 (O75460 whole entry): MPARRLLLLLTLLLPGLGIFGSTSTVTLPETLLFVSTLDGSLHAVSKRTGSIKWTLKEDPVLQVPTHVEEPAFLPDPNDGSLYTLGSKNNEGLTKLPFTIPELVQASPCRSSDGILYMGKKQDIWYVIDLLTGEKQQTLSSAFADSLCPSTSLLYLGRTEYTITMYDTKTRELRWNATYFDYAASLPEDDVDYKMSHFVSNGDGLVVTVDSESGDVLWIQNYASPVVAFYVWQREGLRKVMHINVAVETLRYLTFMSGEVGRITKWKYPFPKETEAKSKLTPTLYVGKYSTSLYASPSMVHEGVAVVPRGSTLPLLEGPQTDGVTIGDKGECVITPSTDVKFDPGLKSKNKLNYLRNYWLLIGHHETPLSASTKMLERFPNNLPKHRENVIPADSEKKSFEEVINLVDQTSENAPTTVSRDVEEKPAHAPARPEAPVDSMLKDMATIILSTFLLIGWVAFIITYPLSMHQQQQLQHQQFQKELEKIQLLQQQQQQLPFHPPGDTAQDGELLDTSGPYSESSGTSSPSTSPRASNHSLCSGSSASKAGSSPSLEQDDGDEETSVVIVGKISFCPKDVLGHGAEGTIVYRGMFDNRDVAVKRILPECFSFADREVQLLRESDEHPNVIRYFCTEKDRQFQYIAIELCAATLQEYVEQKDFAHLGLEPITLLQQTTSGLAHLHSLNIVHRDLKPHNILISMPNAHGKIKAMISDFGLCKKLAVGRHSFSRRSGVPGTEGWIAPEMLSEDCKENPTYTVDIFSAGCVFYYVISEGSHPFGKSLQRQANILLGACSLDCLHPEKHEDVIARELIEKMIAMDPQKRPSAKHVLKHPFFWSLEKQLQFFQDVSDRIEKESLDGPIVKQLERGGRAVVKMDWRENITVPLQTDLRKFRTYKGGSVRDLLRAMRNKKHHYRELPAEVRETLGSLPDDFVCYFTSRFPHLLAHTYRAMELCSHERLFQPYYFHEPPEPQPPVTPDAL
Chain of Mitogen-activated protein kinase 14 (Q16539 whole entry): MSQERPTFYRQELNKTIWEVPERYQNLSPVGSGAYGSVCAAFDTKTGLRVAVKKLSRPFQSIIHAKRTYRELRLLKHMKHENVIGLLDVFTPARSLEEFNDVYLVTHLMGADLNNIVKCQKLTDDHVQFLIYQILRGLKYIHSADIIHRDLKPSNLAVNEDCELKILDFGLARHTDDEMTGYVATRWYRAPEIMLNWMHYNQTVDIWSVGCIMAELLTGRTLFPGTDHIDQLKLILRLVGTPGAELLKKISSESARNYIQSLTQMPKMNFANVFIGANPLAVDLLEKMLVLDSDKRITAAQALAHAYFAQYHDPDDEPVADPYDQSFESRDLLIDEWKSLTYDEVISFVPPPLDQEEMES
Chain of Homeodomain-interacting protein kinase 1 (Q86Z02 whole entry): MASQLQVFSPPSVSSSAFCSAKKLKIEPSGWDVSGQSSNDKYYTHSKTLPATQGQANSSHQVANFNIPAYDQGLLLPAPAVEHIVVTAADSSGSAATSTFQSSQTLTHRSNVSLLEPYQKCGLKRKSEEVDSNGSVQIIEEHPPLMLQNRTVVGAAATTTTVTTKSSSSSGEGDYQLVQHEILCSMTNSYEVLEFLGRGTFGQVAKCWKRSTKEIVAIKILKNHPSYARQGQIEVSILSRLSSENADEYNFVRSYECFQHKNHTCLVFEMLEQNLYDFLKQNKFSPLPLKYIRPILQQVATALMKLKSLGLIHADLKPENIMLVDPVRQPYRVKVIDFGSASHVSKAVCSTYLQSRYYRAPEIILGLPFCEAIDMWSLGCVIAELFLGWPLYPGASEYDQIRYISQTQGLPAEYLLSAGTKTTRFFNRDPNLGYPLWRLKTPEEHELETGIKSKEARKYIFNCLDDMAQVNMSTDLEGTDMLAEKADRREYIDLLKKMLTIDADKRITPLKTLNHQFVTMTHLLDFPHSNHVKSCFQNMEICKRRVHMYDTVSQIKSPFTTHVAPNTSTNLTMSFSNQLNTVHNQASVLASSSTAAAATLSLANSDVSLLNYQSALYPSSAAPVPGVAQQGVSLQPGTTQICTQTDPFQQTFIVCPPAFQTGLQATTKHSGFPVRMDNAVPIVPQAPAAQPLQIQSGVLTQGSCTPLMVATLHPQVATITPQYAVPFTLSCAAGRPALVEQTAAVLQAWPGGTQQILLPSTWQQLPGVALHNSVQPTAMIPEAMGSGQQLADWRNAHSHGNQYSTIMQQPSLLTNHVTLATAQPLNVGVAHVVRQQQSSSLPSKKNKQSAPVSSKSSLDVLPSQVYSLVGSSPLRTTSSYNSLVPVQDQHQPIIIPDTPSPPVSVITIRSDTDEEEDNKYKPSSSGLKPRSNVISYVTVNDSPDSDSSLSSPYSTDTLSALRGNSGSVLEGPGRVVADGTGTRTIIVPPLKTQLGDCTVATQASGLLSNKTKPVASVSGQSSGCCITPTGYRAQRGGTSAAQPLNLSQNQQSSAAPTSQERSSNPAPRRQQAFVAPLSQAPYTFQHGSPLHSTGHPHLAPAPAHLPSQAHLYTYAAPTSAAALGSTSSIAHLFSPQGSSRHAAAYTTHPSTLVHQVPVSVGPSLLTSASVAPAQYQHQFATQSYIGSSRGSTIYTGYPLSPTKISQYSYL
Chain of Mitogen-activated protein kinase kinase kinase 20 (Q9NYL2 whole entry): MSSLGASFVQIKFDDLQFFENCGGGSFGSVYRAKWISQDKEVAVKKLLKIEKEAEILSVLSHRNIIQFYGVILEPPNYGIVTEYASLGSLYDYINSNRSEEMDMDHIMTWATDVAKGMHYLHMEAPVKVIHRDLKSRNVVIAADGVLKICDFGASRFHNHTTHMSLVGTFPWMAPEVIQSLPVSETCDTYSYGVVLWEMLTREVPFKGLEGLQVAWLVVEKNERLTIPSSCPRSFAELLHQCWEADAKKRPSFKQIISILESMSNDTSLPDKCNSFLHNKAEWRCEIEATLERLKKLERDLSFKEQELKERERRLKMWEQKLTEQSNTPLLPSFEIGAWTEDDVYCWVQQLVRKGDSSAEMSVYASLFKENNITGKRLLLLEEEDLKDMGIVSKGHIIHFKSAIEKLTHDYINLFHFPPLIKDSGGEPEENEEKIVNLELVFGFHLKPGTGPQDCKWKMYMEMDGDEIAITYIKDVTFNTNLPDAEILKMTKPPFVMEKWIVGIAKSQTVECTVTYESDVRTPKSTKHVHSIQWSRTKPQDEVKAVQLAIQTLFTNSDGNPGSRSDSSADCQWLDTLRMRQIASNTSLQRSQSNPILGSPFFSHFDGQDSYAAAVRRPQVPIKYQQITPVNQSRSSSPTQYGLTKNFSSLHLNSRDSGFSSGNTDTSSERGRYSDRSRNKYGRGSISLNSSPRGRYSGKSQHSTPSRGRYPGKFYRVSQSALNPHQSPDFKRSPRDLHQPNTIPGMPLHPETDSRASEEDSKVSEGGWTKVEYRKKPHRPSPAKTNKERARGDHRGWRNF
Chain of Mitogen-activated protein kinase 11 (Q15759 whole entry): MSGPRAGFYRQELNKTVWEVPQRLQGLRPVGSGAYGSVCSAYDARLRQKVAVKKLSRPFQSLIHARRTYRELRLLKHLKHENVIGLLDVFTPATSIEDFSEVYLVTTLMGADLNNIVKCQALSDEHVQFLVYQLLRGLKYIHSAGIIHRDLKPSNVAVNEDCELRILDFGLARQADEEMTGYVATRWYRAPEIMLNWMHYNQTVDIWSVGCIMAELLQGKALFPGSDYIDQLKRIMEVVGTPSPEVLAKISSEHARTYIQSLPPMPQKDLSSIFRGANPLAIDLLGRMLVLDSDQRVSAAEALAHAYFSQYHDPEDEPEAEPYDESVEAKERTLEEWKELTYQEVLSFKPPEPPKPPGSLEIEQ

O=S(=O)(NCCCNc1nccc(-c2c(-c3cccc(O)c3)nc3sccn23)n1)c1cccc(F)c1
TGI [1]: 6570 nM
IC50 at 48 h [2]: 56300 nM
IC50 [3]: 10300 nM
IC50 [4]: 980 nM
IC50 [5]: 2030 nM
IC50 [6]: 10200 nM
IC50 [7]: 1910 nM
IC50 [8]: 2000 nM
IC50 [9]: 2540 nM
inhibition at 10 µM [10]: 93.8%
IC50 [11]: 1060 nM
IC50 [12]: 3190 nM
IC50 [13]: 3020 nM
IC50 [14]: 2970 nM
IC50 [15]: 2850 nM
IC50 [16]: 1780 nM
IC50 [17]: 2380 nM
IC50 [18]: 2320 nM
TGI [19]: 10200 nM
TGI [20]: 2280 nM
IC50 [21]: 4880 nM
IC50 [22]: 2930 nM
inhibition at 10 µM [23]: 83.1%

From ChEMBL document CHEMBL5046217, “Discovery of New Imidazo[2,1-b]thiazole Derivatives as Potent Pan-RAF Inhibitors with Promising In Vitro and In Vivo Anti-melanoma Activity” (J Med Chem, 2021)
